# Measured values published in ChEMBL document CHEMBL4699648, “Discovery of Potent and Brain-Penetrant GPR52 Agonist that Suppresses Psychostimulant Behavior” (J Med Chem, 2020).
# Active and inactive are the calls of the source. No cut-off for these calls is given here.
# Columns and labels:
# [1] = Drug level in Sprague-Dawley rat brain at 10 mg/kg, iv after 1 hr; type: ADME, organism-based; conditions: read-out: Drug uptake
# Procedure, shortened: (§1)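 Male Sprague Dawley rats, 200–250 g, n = 3, were given a single 10 mg/kg IV dose in 10% DMSO/90% HP-β-CD vehicle. Brain and jugular-vein plasma (K₂EDTA, centrifuged at 4 °C) were collected 0.25 and 1 h post-dose and stored at −20 °C. Drug concentration was measured in each and the brain/plasma ratio derived. Values are mean ± SEM of biological triplicates.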
# [2] = Oral bioavailability in Sprague-Dawley rat at 20 mg/kg mesured up to 24 hrs; type: ADME, organism-based; conditions: in vivo
# Procedure, shortened: (§2)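 Male Sprague Dawley rats, 200–250 g, n = 3 per group, were dosed at 10 mg/kg IV or 20 mg/kg PO in 10% DMSO/90% HP-β-CD. Jugular plasma was sampled from 0.08 (IV) or 0.25 (PO) to 24 h. Non-compartmental analysis gave t1/2 = 0.693/λ, AUC by linear trapezoid extrapolated to infinity, Vss after IV, and absolute F. Mean ± SEM.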
# [3] = target: 5-hydroxytryptamine receptor 3A (Homo sapiens, UniProt P46098); assay: Binding affinity to 5-HT3 (unknown origin) assessed as inhibition of ligand binding
# Sequence of 5-hydroxytryptamine receptor 3A (P46098 whole entry): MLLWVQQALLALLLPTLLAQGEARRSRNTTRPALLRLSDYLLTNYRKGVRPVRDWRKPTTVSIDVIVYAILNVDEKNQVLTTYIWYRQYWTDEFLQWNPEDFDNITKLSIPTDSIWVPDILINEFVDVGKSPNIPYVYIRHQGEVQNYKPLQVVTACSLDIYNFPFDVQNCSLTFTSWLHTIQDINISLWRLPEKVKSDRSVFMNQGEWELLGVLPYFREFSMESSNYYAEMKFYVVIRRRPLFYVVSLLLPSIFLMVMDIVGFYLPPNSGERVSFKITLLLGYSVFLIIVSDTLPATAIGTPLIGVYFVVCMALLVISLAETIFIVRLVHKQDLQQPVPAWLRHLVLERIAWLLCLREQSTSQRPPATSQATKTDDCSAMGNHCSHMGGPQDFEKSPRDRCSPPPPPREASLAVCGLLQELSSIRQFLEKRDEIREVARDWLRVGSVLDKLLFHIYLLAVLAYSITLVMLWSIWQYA
# [4] = Binding affinity to GABAA receptor (unknown origin) assessed as inhibition of ligand binding; design: species or system Homo sapiens
# [5] = target: 5-hydroxytryptamine receptor 5A (Homo sapiens, UniProt P47898); assay: Binding affinity to 5-HT5A (unknown origin) assessed as inhibition of ligand binding
# Sequence of 5-hydroxytryptamine receptor 5A (P47898 whole entry): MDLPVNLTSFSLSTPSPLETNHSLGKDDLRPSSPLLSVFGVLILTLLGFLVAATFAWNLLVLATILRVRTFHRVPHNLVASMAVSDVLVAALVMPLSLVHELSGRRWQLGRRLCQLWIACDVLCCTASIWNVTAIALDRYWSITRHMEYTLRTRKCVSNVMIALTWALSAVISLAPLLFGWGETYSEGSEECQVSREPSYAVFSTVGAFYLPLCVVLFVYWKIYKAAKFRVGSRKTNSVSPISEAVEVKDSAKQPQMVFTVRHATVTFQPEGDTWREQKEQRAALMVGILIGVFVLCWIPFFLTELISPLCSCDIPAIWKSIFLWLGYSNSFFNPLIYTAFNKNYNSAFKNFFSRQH
# [6] = target: 5-hydroxytryptamine receptor 1A (Homo sapiens, UniProt P08908); assay: Binding affinity to 5-HT1A (unknown origin) assessed as inhibition of ligand binding
# [7] = target: Muscarinic acetylcholine receptor M3 (Homo sapiens, UniProt P20309); assay: Binding affinity to M3 receptor (unknown origin) assessed as inhibition of ligand binding
# [8] = AUC (0 to infinity) in Sprague-Dawley rat at 10 mg/kg, iv mesured up to 24 hrs; type: ADME, organism-based; design: route intravenous, dose 10 mg/kg, time <=24; conditions: in vivo
# Procedure, shortened: (§3)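 Male Sprague-Dawley rats (200–250 g, n = 3/group), dosed IV 10 mg/kg or PO 20 mg/kg in 10% DMSO/90% HP-β-CD. Jugular blood into K2EDTA at 0.08 (IV only), 0.25, 0.5, 1, 2, 4, 8, 24 h; plasma by centrifugation at 4 °C, stored −20 °C. Non-compartmental analysis; Cmax read from profile, AUC by linear trapezoidal rule extrapolated to infinity; mean ± SEM.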
# [9] = Volume of distribution at steady state in Sprague-Dawley rat at 10 mg/kg, iv mesured up to 24 hrs; type: ADME, organism-based; conditions: in vivo; procedure, shortened: as §2
# [10] = target: 5-hydroxytryptamine receptor 1B (Homo sapiens, UniProt P28222); assay: Binding affinity to 5-HT1B (unknown origin) assessed as inhibition of ligand binding
# [11] = Ratio of drug level in brain to plasma of Sprague-Dawley rat at 10 mg/kg, iv after 1 hr; type: ADME, organism-based; procedure, shortened: as §1
# [12] = target: Sodium-dependent dopamine transporter (Homo sapiens, UniProt Q01959); assay: Binding affinity to DAT (unknown origin) assessed as inhibition of ligand binding
# HEK293 = assay: Effect on cAMP levels in HEK293 cells at 0.1 nM to 10000 nM incubated for 15 mins by Glosensor cAMP assay; type: functional, cell-based; conditions: Homo sapiens, dose nM 0.1-10000, time […]
# Procedure, shortened: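 HEK293 cells were transiently co-transfected with human GPR52 and the 22F Glosensor cAMP reporter. After 18 h they were seeded on poly-L-lysine, then equilibrated 2 h at room temperature in the dark in 1% Glosensor reagent/HBSS/20 mM HEPES. Cells were treated 15 min with a twelve-point series, and luminescence was read.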
# [13] = target: Beta-2 adrenergic receptor (Homo sapiens, UniProt P07550); assay: Binding affinity to beta2 adrenergic receptor (unknown origin) assessed as inhibition of ligand binding
# Sequence of Beta-2 adrenergic receptor (P07550 whole entry): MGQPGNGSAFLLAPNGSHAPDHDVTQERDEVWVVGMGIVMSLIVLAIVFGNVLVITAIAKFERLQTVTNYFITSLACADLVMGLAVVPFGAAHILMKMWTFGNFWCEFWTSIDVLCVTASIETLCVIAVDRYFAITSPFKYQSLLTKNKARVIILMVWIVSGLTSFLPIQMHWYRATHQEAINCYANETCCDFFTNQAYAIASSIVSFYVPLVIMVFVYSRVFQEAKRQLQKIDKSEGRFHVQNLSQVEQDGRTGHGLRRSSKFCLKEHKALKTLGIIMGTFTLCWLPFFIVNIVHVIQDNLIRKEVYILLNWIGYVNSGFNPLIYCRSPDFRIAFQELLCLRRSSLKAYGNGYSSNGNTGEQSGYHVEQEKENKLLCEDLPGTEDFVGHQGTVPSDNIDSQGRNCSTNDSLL
# [14] = target: Voltage-gated inwardly rectifying potassium channel KCNH2 (Homo sapiens, UniProt Q12809); assay: Binding affinity to human ERG assessed as inhibition of ligand binding
# Sequence of Voltage-gated inwardly rectifying potassium channel KCNH2 (Q12809 whole entry): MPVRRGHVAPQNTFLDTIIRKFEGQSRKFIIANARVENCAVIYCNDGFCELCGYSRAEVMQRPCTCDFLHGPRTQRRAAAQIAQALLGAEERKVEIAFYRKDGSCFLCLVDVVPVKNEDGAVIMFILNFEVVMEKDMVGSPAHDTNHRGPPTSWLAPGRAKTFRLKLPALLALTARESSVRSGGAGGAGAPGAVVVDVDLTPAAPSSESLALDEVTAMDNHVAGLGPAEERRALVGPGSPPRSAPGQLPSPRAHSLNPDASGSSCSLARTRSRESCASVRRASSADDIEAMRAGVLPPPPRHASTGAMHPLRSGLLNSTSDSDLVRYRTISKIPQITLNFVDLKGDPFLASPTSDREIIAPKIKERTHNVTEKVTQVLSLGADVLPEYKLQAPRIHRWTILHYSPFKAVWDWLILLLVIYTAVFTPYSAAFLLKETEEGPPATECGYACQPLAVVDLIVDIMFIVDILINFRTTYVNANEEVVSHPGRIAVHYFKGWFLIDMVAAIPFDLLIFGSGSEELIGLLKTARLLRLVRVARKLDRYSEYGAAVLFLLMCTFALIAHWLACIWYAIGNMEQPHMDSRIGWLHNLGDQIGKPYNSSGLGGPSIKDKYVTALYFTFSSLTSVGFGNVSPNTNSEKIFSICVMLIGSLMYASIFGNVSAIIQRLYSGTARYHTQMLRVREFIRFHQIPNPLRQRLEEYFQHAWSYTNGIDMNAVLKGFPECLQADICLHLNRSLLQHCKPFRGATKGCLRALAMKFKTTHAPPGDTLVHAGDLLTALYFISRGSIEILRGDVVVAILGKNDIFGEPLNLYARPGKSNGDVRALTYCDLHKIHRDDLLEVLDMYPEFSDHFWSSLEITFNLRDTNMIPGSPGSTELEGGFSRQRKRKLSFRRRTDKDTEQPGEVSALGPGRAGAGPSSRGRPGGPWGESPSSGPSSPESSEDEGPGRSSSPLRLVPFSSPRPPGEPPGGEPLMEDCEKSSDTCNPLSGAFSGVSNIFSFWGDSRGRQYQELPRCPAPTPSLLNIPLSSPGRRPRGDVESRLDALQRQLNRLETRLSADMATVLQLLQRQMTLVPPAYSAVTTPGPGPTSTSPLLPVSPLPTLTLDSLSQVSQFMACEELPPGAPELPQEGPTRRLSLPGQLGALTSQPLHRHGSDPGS
# [15] = target: 5-hydroxytryptamine receptor 2A (Homo sapiens, UniProt P28223); assay: Binding affinity to 5-HT2A (unknown origin) assessed as inhibition of ligand binding
# [16] = target: Alpha-1A adrenergic receptor (Homo sapiens, UniProt P35348); assay: Binding affinity to alpha1A receptor (unknown origin) assessed as inhibition of ligand binding
# Homo sapiens = organism: Homo sapiens; assay: Binding affinity to GABAA receptor (unknown origin) assessed as inhibition of ligand binding at 10 uM relative to control
# Mus musculus [17] = assay: Antipsychotic-like activity in C57/BL6 mouse assessed as reduction in horizontal activity at 3 to 10 mg/kg, ip measured after 30 mins; type: functional, organism-based; conditions: dose mg/kg 3-10, time 30.0 min
# Procedure, shortened: (§4)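 Naïve male C57/BL6 mice (24–31 g, ~60 days), handled and habituated to activity monitors beforehand; n = 12/dose (11 at 1 mg/kg after outlier exclusion). Vehicle or 0.3, 1, 3, 10 mg/kg IP, then automated horizontal activity monitored 30 min; amphetamine 3 mg/kg IP followed, with monitoring for 90 min. One-way ANOVA with Dunnett's comparisons vs vehicle; mean ± SEM; blinded dosing.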
# D(4) dopamine receptor = D(4) dopamine receptor (Homo sapiens, UniProt P21917); assay: Binding affinity to DRD4 (unknown origin) assessed as inhibition of ligand binding
# Sequence of D(4) dopamine receptor (P21917 whole entry): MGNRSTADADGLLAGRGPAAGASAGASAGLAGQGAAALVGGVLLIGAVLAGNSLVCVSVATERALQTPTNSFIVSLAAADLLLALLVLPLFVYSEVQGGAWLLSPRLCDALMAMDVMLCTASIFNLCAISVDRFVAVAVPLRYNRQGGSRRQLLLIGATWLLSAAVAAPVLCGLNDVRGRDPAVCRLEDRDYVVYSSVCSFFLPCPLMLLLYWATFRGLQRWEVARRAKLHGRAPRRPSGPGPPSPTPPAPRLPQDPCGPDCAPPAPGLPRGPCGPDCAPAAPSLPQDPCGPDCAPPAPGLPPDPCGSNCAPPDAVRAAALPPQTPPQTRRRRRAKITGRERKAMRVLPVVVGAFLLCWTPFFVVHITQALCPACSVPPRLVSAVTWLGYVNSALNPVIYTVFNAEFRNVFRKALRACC
# Mus musculus [18] = assay: Antipsychotic-like activity in C57/BL6 mouse assessed as reduction in amphetamine-evoked hyperactivity by measuring horizontal activity at 0.3 to 10 mg/kg, ip dosed 30 mins before amphetamine challenge and measured for 90 mins; type: functional, organism-based; conditions: dose mg/kg 0.3-10, time […]; procedure, shortened: as §4
# D(2) dopamine receptor = D(2) dopamine receptor (Homo sapiens, UniProt P14416); assay: Binding affinity to DRD2 (unknown origin) assessed as inhibition of ligand binding
# [19] = Cmax in Sprague-Dawley rat at 20 mg/kg, po mesured up to 24 hrs; type: ADME, organism-based; design: route oral, dose 20 mg/kg, time <=24; conditions: in vivo; procedure, shortened: as §3
# [20] = target: 5-hydroxytryptamine receptor 6 (Homo sapiens, UniProt P50406); assay: Binding affinity to 5-HT6 (unknown origin) assessed as inhibition of ligand binding
# [21] = target: 5-hydroxytryptamine receptor 7 (Homo sapiens, UniProt P34969); assay: Binding affinity to 5-HT7A (unknown origin) assessed as inhibition of ligand binding
# [22] = target: 5-hydroxytryptamine receptor 2B (Homo sapiens, UniProt P41595); assay: Binding affinity to 5-HT2B (unknown origin) assessed as inhibition of ligand binding
# [23] = Clearance in Sprague-Dawley rat at 10 mg/kg, iv mesured up to 24 hrs; type: ADME, organism-based; conditions: in vivo; procedure, shortened: as §3
# [24] = target: 5-hydroxytryptamine receptor 1E (Homo sapiens, UniProt P28566); assay: Binding affinity to 5-HT1E (unknown origin) assessed as inhibition of ligand binding
# Mu-type opioid receptor = Mu-type opioid receptor (Homo sapiens, UniProt P35372); assay: Binding affinity to MOR (unknown origin) assessed as inhibition of ligand binding
# Histamine H2 receptor = Histamine H2 receptor (Homo sapiens, UniProt P25021); assay: Binding affinity to HRH2 (unknown origin) assessed as inhibition of ligand binding
# [25] = AUC (0 to infinity) in Sprague-Dawley rat at 20 mg/kg, po mesured up to 24 hrs; type: ADME, organism-based; design: route oral, dose 20 mg/kg, time <=24; conditions: in vivo; procedure, shortened: as §3
# [26] = target: Kappa-type opioid receptor (Homo sapiens, UniProt P41145); assay: Binding affinity to KOR (unknown origin) assessed as inhibition of ligand binding
# Sequence of Kappa-type opioid receptor (P41145 whole entry): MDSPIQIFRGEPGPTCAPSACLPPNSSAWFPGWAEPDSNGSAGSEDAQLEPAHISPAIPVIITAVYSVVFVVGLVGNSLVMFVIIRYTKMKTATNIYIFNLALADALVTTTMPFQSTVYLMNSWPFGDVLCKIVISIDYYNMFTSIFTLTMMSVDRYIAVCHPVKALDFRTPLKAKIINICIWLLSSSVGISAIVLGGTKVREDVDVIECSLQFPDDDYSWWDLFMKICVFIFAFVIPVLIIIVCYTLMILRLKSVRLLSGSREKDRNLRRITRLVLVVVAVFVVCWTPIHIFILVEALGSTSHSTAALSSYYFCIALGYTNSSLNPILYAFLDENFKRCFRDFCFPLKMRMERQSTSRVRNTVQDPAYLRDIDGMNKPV
# [27] = Cmax in Sprague-Dawley rat at 10 mg/kg, iv mesured up to 24 hrs; type: ADME, organism-based; design: route intravenous, dose 10 mg/kg, time <=24; conditions: in vivo; procedure, shortened: as §3
# [28] = target: Alpha-2A adrenergic receptor (Homo sapiens, UniProt P08913); assay: Binding affinity to alpha2A receptor (unknown origin) assessed as inhibition of ligand binding
# Histamine H1 receptor = Histamine H1 receptor (Homo sapiens, UniProt P35367); assay: Binding affinity to HRH1 (unknown origin) assessed as inhibition of ligand binding
# D(1B) dopamine receptor = D(1B) dopamine receptor (Homo sapiens, UniProt P21918); assay: Binding affinity to DRD5 (unknown origin) assessed as inhibition of ligand binding
# [29] = Drug level in Sprague-Dawley rat plasma at 10 mg/kg, iv after 1 hr; type: ADME, organism-based; procedure, shortened: as §1
# [30] = target: 5-hydroxytryptamine receptor 2C (Homo sapiens) (UniProt P28335); assay: Binding affinity to 5-HT2C (unknown origin) assessed as inhibition of ligand binding at 10 uM relative to control
# [31] = target: Muscarinic acetylcholine receptor M5 (Homo sapiens, UniProt P08912); assay: Binding affinity to M5 receptor (unknown origin) assessed as inhibition of ligand binding
# [32] = target: Alpha-1B adrenergic receptor (Homo sapiens, UniProt P35368); assay: Binding affinity to alpha1B receptor (unknown origin) assessed as inhibition of ligand binding
# hERG (KCNH2) = hERG (KCNH2) (Homo sapiens, UniProt Q12809); assay: Binding affinity to human ERG assessed as inhibition of ligand binding at 10 uM relative to control
# Sequence of hERG (KCNH2) (Q12809 whole entry): as the sequence (Q12809 whole entry) above
# [33] = target: Muscarinic acetylcholine receptor M2 (Homo sapiens, UniProt P08172); assay: Binding affinity to M2 receptor (unknown origin) assessed as inhibition of ligand binding
# Sequence of Muscarinic acetylcholine receptor M2 (P08172 whole entry): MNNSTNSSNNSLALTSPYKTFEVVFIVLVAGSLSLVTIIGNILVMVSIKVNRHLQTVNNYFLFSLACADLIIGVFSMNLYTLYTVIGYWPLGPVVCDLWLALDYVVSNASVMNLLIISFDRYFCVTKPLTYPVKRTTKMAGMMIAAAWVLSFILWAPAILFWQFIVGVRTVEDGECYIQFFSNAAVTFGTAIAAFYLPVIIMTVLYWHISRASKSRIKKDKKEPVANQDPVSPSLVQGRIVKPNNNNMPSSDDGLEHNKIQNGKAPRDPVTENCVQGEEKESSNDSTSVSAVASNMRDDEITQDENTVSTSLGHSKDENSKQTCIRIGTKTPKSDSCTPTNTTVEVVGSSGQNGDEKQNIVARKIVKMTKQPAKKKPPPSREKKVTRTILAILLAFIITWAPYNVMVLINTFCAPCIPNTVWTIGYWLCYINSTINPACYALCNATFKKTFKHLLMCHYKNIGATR
# [34] = target: Muscarinic acetylcholine receptor M1 (Homo sapiens, UniProt P11229); assay: Binding affinity to M1 receptor (unknown origin) assessed as inhibition of ligand binding
# [35] = target: 5-hydroxytryptamine receptor 1D (Homo sapiens, UniProt P28221); assay: Binding affinity to 5-HT1D (unknown origin) assessed as inhibition of ligand binding
# [36] = target: Beta-1 adrenergic receptor (Homo sapiens, UniProt P08588); assay: Binding affinity to beta1 adrenergic receptor (unknown origin) assessed as inhibition of ligand binding
# D(3) dopamine receptor = D(3) dopamine receptor (Homo sapiens, UniProt P35462); assay: Binding affinity to DRD3 (unknown origin) assessed as inhibition of ligand binding
# [37] = Volume of distribution at steady state in Sprague-Dawley rat at 20 mg/kg, po mesured up to 24 hrs; type: ADME, organism-based; conditions: in vivo
# D(1A) dopamine receptor = D(1A) dopamine receptor (Homo sapiens, UniProt P21728); assay: Binding affinity to DRD1 (unknown origin) assessed as inhibition of ligand binding
# [38] = target: Muscarinic acetylcholine receptor M4 (Homo sapiens, UniProt P08173); assay: Binding affinity to M4 receptor (unknown origin) assessed as inhibition of ligand binding
smiles,measurement,setting,value
O=C(NCCO)c1cccc2c1CCN2c1cc(Cc2cc(F)cc(C(F)(F)F)c2)ncn1,concentration at 1 h,[1],1010 ng/g
same,bioavailability,[2],76%
same,Ki,[3],Not Active
same,Ki,[4],Not Active
same,Ki,[5],Not Active
same,Ki,[6],Not Active
same,Ki,[7],Not Active
same,AUC,[8],9030 ng·h/mL
same,Vdss,[9],1.5 L/kg
same,Ki,[10],Not Active
same,BPR,[11],0.39
same,Ki,[12],Not Active
same,Activity,HEK293,inactive
same,Ki,[13],Not Active
same,Ki,[14],Not Active
same,Ki,[15],Not Active
same,Ki,[16],Not Active
same,inhibition,Homo sapiens,5.98%
same,Activity,Mus musculus [17],Active
same,Ki,D(4) dopamine receptor,Not Active
same,Activity,Mus musculus [18],Dose-dependent effect
same,Ki,D(2) dopamine receptor,Not Active
same,Cmax,[19],3407 ng/mL
same,Ki,[20],Not Active
same,Ki,[21],Not Active
same,Ki,[22],Not Active
same,CL,[23],18.3 mL/min/kg
same,Ki,[24],Not Active
same,Ki,Mu-type opioid receptor,Not Active
same,Ki,Histamine H2 receptor,Not Active
same,AUC,[25],13749 ng·h/mL
same,Ki,[26],Not Active
same,Cmax,[27],6726 ng/mL
same,Ki,[28],Not Active
same,Ki,Histamine H1 receptor,Not Active
same,Ki,D(1B) dopamine receptor,Not Active
same,concentration at 1 h,[29],2590 ng/g
same,inhibition,[30],52.6%
same,Ki,[31],Not Active
same,Ki,[32],Not Active
same,inhibition at 10 µM,hERG (KCNH2),11%
same,Ki,[33],Not Active
same,Ki,[34],Not Active
same,Ki,[35],Not Active
same,Ki,[36],Not Active
same,Ki,D(3) dopamine receptor,Not Active
same,Vdss,[37],5.5 L/kg
same,Ki,D(1A) dopamine receptor,Not Active
same,Ki,[38],Not Active
